In ChEMBL document CHEMBL4382268, “Glycyrrhetinic acid derivatives containing aminophosphonate ester species as multidrug resistance reversers that block the NF-κB pathway and cell proliferation” (Bioorg Med Chem Lett, 2018):

Tests used:
A549 = test: Antiproliferative activity against human A549 cells after 48 hrs by MTT assay; assay type: functional, cell-based; details: A549, 48 h
Procedure, shortened: (§1)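 MTT read-out of antiproliferative activity across cancer lines HepG-2, NCI-H460, MGC-803, A549 and MG-63 and normal liver line HL-7702. IC50 given as mean ± S.D. of three separate experiments, each run in triplicate.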

[1] = Inhibition of TNF-alpha induced NF-kappaB activation in human A549 cells after 7 hrs by Bright-Glo luciferase reporter gene assay; assay type: cell-based
Procedure, shortened: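 A549 cells transiently cotransfected with an NF-κB-Luc reporter and stimulated with TNF-α. Luciferase read-out of inhibition gives IC50, the mean of at least three independent experiments each with triplicates.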

L02 = test: Antiproliferative activity against human HL-7702 cells after 48 hrs by MTT assay; assay type: functional, cell-based; details: L02, 48 h; procedure, shortened: as §1
MGC-803 = test: Antiproliferative activity against human MGC803 cells after 48 hrs by MTT assay; assay type: functional, cell-based; details: MGC-803, 48 h; procedure, shortened: as §1
MG-63 = test: Antiproliferative activity against human MG63 cells after 48 hrs by MTT assay; assay type: functional, cell-based; details: MG-63, 48 h; procedure, shortened: as §1
NCI-H460 = test: Antiproliferative activity against human NCI-H460 cells after 48 hrs by MTT assay; assay type: functional, cell-based; details: NCI-H460, 48 h; procedure, shortened: as §1
HepG2 = test: Antiproliferative activity against human HepG2 cells after 48 hrs by MTT assay; assay type: functional, cell-based; details: HepG2, 48 h; procedure, shortened: as §1
[2] = Growth inhibition of cisplatin-resistant human SKOV3/DDP cells after 48 hrs by MTT assay; assay type: functional; details: SK-OV-3, 48 h
Procedure, shortened: (§2)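 MTT growth inhibition in the paired ovarian lines, cisplatin-sensitive SK-OV-3 and cisplatin-resistant SK-OV-3/CDDP. IC50 given as mean ± S.D. of three separate experiments, each in triplicate.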

[3] = Selectivity ratio of IC50 for cisplatin-resistant human SKOV3/DDP cells to IC50 for cisplatin sensitive human SKOV3 cells; assay type: functional
Procedure, shortened: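 IC50 determined in resistant SK-OV-3/CDDP cells divided by IC50 in parental SK-OV-3 cells. Each IC50 by MTT, three separate experiments each in triplicate.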

SK-OV-3 = test: Growth inhibition of cisplatin sensitive human SKOV3 cells after 48 hrs by MTT assay; assay type: functional, cell-based; details: SK-OV-3, 48 h; procedure, shortened: as §2
[4] = Homo sapiens, A549, 7 h, read-out: IC50

SMILES | IC50 (A549) [µM] | IC50 [1, 4] [µM] | IC50 (MGC-803) [µM] | IC50 (NCI-H460) [µM] | IC50 (HepG2) [µM] | IC50 (SK-OV-3) [µM] | IC50 ([1]; a549) | IC50 (L02) [µM] | IC50 (MG-63) [µM] | IC50 [2] [µM] | Ratio IC50 [3]
CCOP(=O)(OCC)C(Nc1ccc(CC(=O)NCCCNC(=O)[C@@]2(C)CC[C@]3(C)CC[C@]4(C)C(=CC(=O)[C@@H]5[C@@]6(C)CC[C@H](OC(C)=O)C(C)(C)[C@@H]6CC[C@]54C)[C@@H]3C2)cc1)c1ccccc1 (some centres undefined) | 30.3 | 22.1 | 21 | 23.2 | 31.6 |  |  | > 50 | 25.3 |  | 
CCOP(=O)(OCC)C(Nc1ccc(CC(=O)NCCCCNC(=O)[C@@]2(C)CC[C@]3(C)CC[C@]4(C)C(=CC(=O)[C@@H]5[C@@]6(C)CC[C@H](OC(C)=O)C(C)(C)[C@@H]6CC[C@]54C)[C@@H]3C2)cc1)c1cccc(Br)c1 (some centres undefined) | 39.6 | 27.1 | 41.8 | 47.6 | 48.2 |  |  | > 50 | > 50 |  | 
CCOP(=O)(OCC)C(Nc1ccc(CC(=O)NCCCCNC(=O)[C@@]2(C)CC[C@]3(C)CC[C@]4(C)C(=CC(=O)[C@@H]5[C@@]6(C)CC[C@H](OC(C)=O)C(C)(C)[C@@H]6CC[C@]54C)[C@@H]3C2)cc1)c1ccc(OC)cc1 (some centres undefined) | 15.2 | 2.01 | 16.3 | 14.1 | 15.3 |  |  | > 50 | 13.9 |  | 
CCOP(=O)(OCC)C(Nc1ccc(CC(=O)NCCCCNC(=O)[C@@]2(C)CC[C@]3(C)CC[C@]4(C)C(=CC(=O)[C@@H]5[C@@]6(C)CC[C@H](OC(C)=O)C(C)(C)[C@@H]6CC[C@]54C)[C@@H]3C2)cc1)c1ccc(Br)cc1 (some centres undefined) | 17.3 | 11.1 | 17.4 | 10.2 | 19.8 |  |  | > 50 | 19.2 |  | 
CCOP(=O)(OCC)C(Nc1ccc(CC(=O)NCCCNC(=O)[C@@]2(C)CC[C@]3(C)CC[C@]4(C)C(=CC(=O)[C@@H]5[C@@]6(C)CC[C@H](OC(C)=O)C(C)(C)[C@@H]6CC[C@]54C)[C@@H]3C2)cc1)c1cccc(OC)c1 (some centres undefined) | 39.3 | > 30 | 36.7 | 31.7 | 38.2 |  |  | > 50 | 39.5 |  | 
CCOP(=O)(OCC)C(Nc1ccc(CC(=O)NCCCNC(=O)[C@@]2(C)CC[C@]3(C)CC[C@]4(C)C(=CC(=O)[C@@H]5[C@@]6(C)CC[C@H](OC(C)=O)C(C)(C)[C@@H]6CC[C@]54C)[C@@H]3C2)cc1)c1cccc(Br)c1 (some centres undefined) | > 50 | > 30 | > 50 | > 50 | > 50 |  |  | > 50 | > 50 |  | 
CCOP(=O)(OCC)C(Nc1ccc(CC(=O)NCCCCNC(=O)[C@@]2(C)CC[C@]3(C)CC[C@]4(C)C(=CC(=O)[C@@H]5[C@@]6(C)CC[C@H](OC(C)=O)C(C)(C)[C@@H]6CC[C@]54C)[C@@H]3C2)cc1)c1cccc(F)c1 (some centres undefined) | 26.4 | 27.4 | 21 | 28.2 | 21.3 |  |  | > 50 | 22.8 |  | 
CCOP(=O)(OCC)C(Nc1ccc(CC(=O)NCCCNC(=O)[C@@]2(C)CC[C@]3(C)CC[C@]4(C)C(=CC(=O)[C@@H]5[C@@]6(C)CC[C@H](OC(C)=O)C(C)(C)[C@@H]6CC[C@]54C)[C@@H]3C2)cc1)c1cccc(F)c1 (some centres undefined) | 34 | > 30 | 27.2 | 29.5 | 37.7 |  |  | > 50 | > 50 |  | 
CCOP(=O)(OCC)C(Nc1ccc(CC(=O)NCCCNC(=O)[C@@]2(C)CC[C@]3(C)CC[C@]4(C)C(=CC(=O)[C@@H]5[C@@]6(C)CC[C@H](OC(C)=O)C(C)(C)[C@@H]6CC[C@]54C)[C@@H]3C2)cc1)c1ccc(F)cc1 (some centres undefined) | 15 | 3.01 | 16.3 | 14.9 | 15.3 | 10.1 |  | > 50 | 13.7 | 13.4 | 1.32
CCOP(=O)(OCC)C(Nc1ccc(CC(=O)NCCCCNC(=O)[C@@]2(C)CC[C@]3(C)CC[C@]4(C)C(=CC(=O)[C@@H]5[C@@]6(C)CC[C@H](OC(C)=O)C(C)(C)[C@@H]6CC[C@]54C)[C@@H]3C2)cc1)c1cccc(OC)c1 (some centres undefined) | 27.2 | 23.4 | 32.9 | 27.4 | 35.3 |  |  | > 50 | 36.6 |  | 

Continued, in another order:

IC50 (A549) [µM] | IC50 [1, 4] [µM] | IC50 (MGC-803) [µM] | IC50 (NCI-H460) [µM] | IC50 (HepG2) [µM] | IC50 (SK-OV-3) [µM] | IC50 ([1]; a549) | SMILES | IC50 (L02) [µM] | IC50 (MG-63) [µM] | IC50 [2] [µM] | Ratio IC50 [3]
24.9 | 16.3 | 30.9 | 25.2 | 29.2 |  |  | CCOP(=O)(OCC)C(Nc1ccc(CC(=O)NCCCCNC(=O)[C@@]2(C)CC[C@]3(C)CC[C@]4(C)C(=CC(=O)[C@@H]5[C@@]6(C)CC[C@H](O)C(C)(C)[C@@H]6CC[C@]54C)[C@@H]3C2)cc1)c1ccc(Br)cc1 (some centres undefined) | > 50 | 24.6 |  | 
23.1 | 17.1 | 25.7 | 29.4 | 36.8 |  |  | CCOP(=O)(OCC)C(Nc1ccc(CC(=O)NCCCNC(=O)[C@@]2(C)CC[C@]3(C)CC[C@]4(C)C(=CC(=O)[C@@H]5[C@@]6(C)CC[C@H](O)C(C)(C)[C@@H]6CC[C@]54C)[C@@H]3C2)cc1)c1ccc(OC)cc1 (some centres undefined) | > 50 | 23.6 |  | 
25.2 | 13.1 | 22.2 | 24 | 32.2 |  |  | CCOP(=O)(OCC)C(Nc1ccc(CC(=O)NCCCCNC(=O)[C@@]2(C)CC[C@]3(C)CC[C@]4(C)C(=CC(=O)[C@@H]5[C@@]6(C)CC[C@H](O)C(C)(C)[C@@H]6CC[C@]54C)[C@@H]3C2)cc1)c1ccc(OC)cc1 (some centres undefined) | > 50 | 17.2 |  | 
> 50 | > 30 | > 50 | > 50 | > 50 |  |  | CCOP(=O)(OCC)C(Nc1ccc(CC(=O)NCCCCNC(=O)[C@@]2(C)CC[C@]3(C)CC[C@]4(C)C(=CC(=O)[C@@H]5[C@@]6(C)CC[C@H](O)C(C)(C)[C@@H]6CC[C@]54C)[C@@H]3C2)cc1)c1cccc(F)c1 (some centres undefined) | > 50 | > 50 |  | 
19.8 | 6.09 | 18.3 | 19.4 | 20.2 |  |  | CCOP(=O)(OCC)C(Nc1ccc(CC(=O)NCCCCNC(=O)[C@@]2(C)CC[C@]3(C)CC[C@]4(C)C(=CC(=O)[C@@H]5[C@@]6(C)CC[C@H](O)C(C)(C)[C@@H]6CC[C@]54C)[C@@H]3C2)cc1)c1ccc(F)cc1 (some centres undefined) | > 50 | 12.4 |  | 
36.1 | > 30 | > 50 | 37.6 | 44.5 | 45.6 |  | CC1(C)[C@@H](O)CC[C@]2(C)[C@H]3C(=O)C=C4[C@@H]5C[C@@](C)(C(=O)O)CC[C@]5(C)CC[C@@]4(C)[C@]3(C)CC[C@@H]12 [ENOXOLONE] | > 50 | > 50 | 49.4 | 1.08
> 50 |  | > 50 | > 50 | > 50 |  | Not Active | CCOP(=O)(OCC)C(Nc1ccc(CC(=O)NCCCNC(=O)[C@@]2(C)CC[C@]3(C)CC[C@]4(C)C(=CC(=O)[C@@H]5[C@@]6(C)CC[C@H](O)C(C)(C)[C@@H]6CC[C@]54C)[C@@H]3C2)cc1)c1cccc(F)c1 (some centres undefined) | > 50 | > 50 |  | 
17.9 | 8.89 | 20.5 | 17.3 | 29.1 |  |  | CCOP(=O)(OCC)C(Nc1ccc(CC(=O)NCCCNC(=O)[C@@]2(C)CC[C@]3(C)CC[C@]4(C)C(=CC(=O)[C@@H]5[C@@]6(C)CC[C@H](O)C(C)(C)[C@@H]6CC[C@]54C)[C@@H]3C2)cc1)c1ccc(F)cc1 (some centres undefined) | > 50 | 16.5 |  | 
36 | 28.2 | 31.1 | 46.1 | 40.4 |  |  | CCOP(=O)(OCC)C(Nc1ccc(CC(=O)NCCCNC(=O)[C@@]2(C)CC[C@]3(C)CC[C@]4(C)C(=CC(=O)[C@@H]5[C@@]6(C)CC[C@H](O)C(C)(C)[C@@H]6CC[C@]54C)[C@@H]3C2)cc1)c1ccccc1 (some centres undefined) | > 50 | 31 |  | 
